Reference: ChEMBL document CHEMBL1135672, “QSAR evaluation of the Ch'an Su and related bufadienolides against the colchicine-resistant primary liver carcinoma cell line PLC/PRF/5(1)” (J Med Chem, 2002)
In brackets after ≈: the same amount, converted by molar mass.

Assays:
[1] = Inhibitory activity against colchicine resistant parent primary liver carcinoma (PLC) cell line PLC/PRF/5; format: functional, Homo sapiens
In short: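 PLC/PRF/5 cells were precultured 24 h at 37 °C in 5% CO₂ in 96-well plates, then given colchicine at 0.5 μg/mL. Test compounds were added in dilutions of 10⁻²–10⁻⁶ μg/mL and incubated 72 h at 37 °C in 5% CO₂. Survival was read by MTT. IC50 is the μg/mL giving 50% growth inhibition of the colchicine-resistant cells.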

[2] = Inhibitory activity against the primary liver carcinoma (PLC) cell line PLC/PRF/5; format: functional, Homo sapiens

Compound	IC50 [1]	IC50 [2]
C[C@]12CCC3C(CC[C@@H]4C[C@@H](O)CC[C@]34C)C1=CC[C@@H]2C1=CC(=O)OC1 (stereo partly drawn)	0.73 µg/mL (≈ 2.05 µM)	0.36 µg/mL (≈ 1.01 µM)
C[C@]12C=CC(=O)C=C1CCC1C2CC[C@]2(C)[C@@H](c3ccc(=O)oc3)C[C@H]3O[C@]132 (stereo partly drawn)	10 µg/mL (≈ 26.4 µM)	6.7 µg/mL (≈ 17.7 µM)
C[C@]12C=CC(=O)C[C@H]1CCC1C2CC[C@]2(C)[C@@H](c3ccc(=O)oc3)C[C@H]3O[C@]132 (stereo partly drawn)	7.8 µg/mL (≈ 20.5 µM)	2.6 µg/mL (≈ 6.83 µM)
CC(=O)O[C@H]1CC[C@@]2(C)[C@H](CC[C@@H]3[C@@H]2CC[C@]2(C)[C@@H](c4ccc(=O)oc4)C(=O)[C@H]4O[C@@]432)C1	7.6 µg/mL (≈ 17.3 µM)	2.4 µg/mL (≈ 5.45 µM)
CC(=O)O[C@H]1CC[C@@]2(C)[C@H](CC[C@@H]3[C@@H]2CC[C@]2(C)[C@@H](c4ccc(=O)oc4)[C@@H](OC(=O)CCC(=O)O)[C@H]4O[C@]342)C1	> 50 µg/mL	50 µg/mL (≈ 92.1 µM)
C[C@]12CC[C@H]3[C@@H](CC[C@]4(O)C[C@@H](O)CC[C@]34C=O)[C@@]1(O)CC[C@@H]2c1ccc(=O)oc1	0.00053 µg/mL (≈ 0.00127 µM)	0.00016 µg/mL (≈ 0.000384 µM)
C[C@]12CC[C@H](O)C[C@H]1CC[C@@H]1[C@@H]2CC[C@]2(C)C(/C(=C/CO)CO)C[C@H]3O[C@]132 (stereo partly drawn)	> 50 µg/mL	> 50 µg/mL
COC(=O)CCCCCCC(=O)O[C@H]1CC[C@@]2(C)[C@H](CC[C@@H]3[C@@H]2CC[C@]2(C)[C@@H](C4=CC(=O)OC4)CC[C@]32O)C1	0.98 µg/mL (≈ 1.8 µM)	0.53 µg/mL (≈ 0.973 µM)
CC(=O)O[C@H]1CC[C@@]2(C)[C@H](CC[C@@H]3[C@@H]2CC[C@]2(C)[C@@H](c4ccc(=O)oc4)C[C@H](O)[C@]32O)C1	5.6 µg/mL (≈ 12.6 µM)	0.71 µg/mL (≈ 1.6 µM)
COC(=O)C/C=C/C1=CO[C@]23CCC1[C@@]2(C)C[C@@H](OC(C)=O)[C@H]1[C@H]3CC[C@@H]2C[C@@H](OC(C)=O)CC[C@@]21C	20 µg/mL (≈ 38.9 µM)	9.7 µg/mL (≈ 18.8 µM)
C[C@]12CC[C@H](OC(=O)CCC(=O)O)C[C@H]1CC[C@@H]1[C@@H]2CC[C@]2(C)[C@@H](c3ccc(=O)oc3)CC[C@]12O	0.51 µg/mL (≈ 1.05 µM)	0.066 µg/mL (≈ 0.136 µM)
CC(=O)O[C@H]1[C@H]2O[C@]23[C@@H]2CC[C@@H]4C[C@@H](OC(=O)CCC(=O)O)CC[C@]4(C)[C@H]2CC[C@]3(C)[C@H]1c1ccc(=O)oc1	0.96 µg/mL (≈ 1.77 µM)	0.85 µg/mL (≈ 1.57 µM)
C[C@]12CC[C@H](O)C[C@H]1CC[C@@H]1[C@@H]2CC[C@]2(C)C3CC[C@]12OC=C3/C=C/CC(=O)O	> 50 µg/mL	10 µg/mL (≈ 25 µM)
CC(=O)O[C@H]1[C@H]2O[C@]23[C@@H]2CC[C@@H]4C[C@@H](OC(=O)CCCCCCC(=O)O)CC[C@]4(C)[C@H]2CC[C@]3(C)[C@H]1c1ccc(=O)oc1	0.06 µg/mL (≈ 0.1 µM)	0.01 µg/mL (≈ 0.0167 µM)
CC(=O)O[C@H]1CC[C@@]2(C)[C@H](CC[C@@H]3[C@@H]2[C@H](O)C(=O)[C@]2(C)[C@@H](c4ccc(=O)oc4)CC[C@]32O)C1	6.8 µg/mL (≈ 14.8 µM)	0.87 µg/mL (≈ 1.9 µM)
CC(=O)CC1CC2C(O1)[C@H]1O[C@]13[C@@H]1CC[C@@H]4C[C@@H](O)CC[C@]4(C)[C@H]1CC[C@]23C (stereo partly drawn)	> 50 µg/mL	9.5 µg/mL (≈ 24.5 µM)
C[C@]12CC[C@@H](O)C[C@H]1CC[C@@H]1[C@@H]2CC[C@]2(C)[C@@H](c3ccc(=O)oc3)C[C@H]3O[C@]132	43 µg/mL (≈ 112 µM)	8.3 µg/mL (≈ 21.6 µM)
CC(=O)O[C@H]1[C@H]2O[C@]23[C@@H]2CC[C@@H]4C[C@@H](OC(=O)c5cc([N+](=O)[O-])cc([N+](=O)[O-])c5)CC[C@]4(C)[C@H]2CC[C@]3(C)[C@H]1c1ccc(=O)oc1	9.6 µg/mL (≈ 15.1 µM)	0.78 µg/mL (≈ 1.23 µM)
C[C@]12CC[C@H]3[C@@H](CC[C@@H]4C[C@@H](O)CC[C@@]43C=O)[C@]13O[C@@H]3C[C@@H]2c1ccc(=O)oc1	0.075 µg/mL (≈ 0.188 µM)	0.0089 µg/mL (≈ 0.0223 µM)
COC(=O)C/C=C/C1=CO[C@]23CCC1[C@@]2(C)CC[C@H]1[C@H]3CC[C@@H]2C[C@@H](O)CC[C@@]21C	45 µg/mL (≈ 109 µM)	9.1 µg/mL (≈ 21.9 µM)
COC(=O)C/C=C/C1=CO[C@]23CCC1[C@@]2(C)CC[C@H]1[C@H]3CC[C@@H]2C[C@@H](OC(C)=O)CC[C@@]21C	41 µg/mL (≈ 89.8 µM)	6.6 µg/mL (≈ 14.5 µM)
C[C@]12CC[C@H](O)C[C@H]1CC[C@@H]1[C@@H]2CC[C@]2(C)[C@@H](c3ccc(=O)oc3)C[C@H](O)[C@]12Cl	0.82 µg/mL (≈ 1.95 µM)	0.07 µg/mL (≈ 0.166 µM)

Compound	IC50 [1]	IC50 [2]
C[C@]12CC[C@H](O)C[C@H]1CC[C@@H]1[C@@H]2CC[C@]2(C)[C@@H](c3ccc(=O)oc3)C[C@H](O)[C@]12O	30 µg/mL (≈ 74.5 µM)	35 µg/mL (≈ 86.9 µM)
CC(=O)O[C@H]1CC[C@@]2(C)[C@H](CC[C@@H]3[C@@H]2CC[C@]2(C)[C@@H](c4ccc(=O)oc4)[C@H](O)[C@H]4O[C@]342)C1	7.5 µg/mL (≈ 16.9 µM)	6.7 µg/mL (≈ 15.1 µM)
C=C(C)C(=O)O[C@H]1CC[C@@]2(C)[C@H](CC[C@@H]3[C@@H]2CC[C@]2(C)[C@@H](c4ccc(=O)oc4)CC[C@]32O)C1	0.097 µg/mL (≈ 0.213 µM)	0.059 µg/mL (≈ 0.13 µM)
CC(=O)O[C@H]1CC[C@@]2(C)[C@H](CC[C@@H]3[C@@H]2CC[C@]2(C)[C@@H](c4ccc(=O)oc4)CC(=O)[C@]32O)C1	6.4 µg/mL (≈ 14.5 µM)	0.077 µg/mL (≈ 0.174 µM)
C[C@]12CCC(=O)C[C@H]1CC[C@@H]1[C@@H]2CC[C@]2(C)[C@@H](c3ccc(=O)oc3)C(=O)[C@H]3O[C@@]312	5.6 µg/mL (≈ 14.1 µM)	0.85 µg/mL (≈ 2.14 µM)
COC(=O)C/C=C/C1=CO[C@]23C[C@H](OC(C)=O)C1[C@@]2(C)CC[C@H]1[C@H]3CC[C@@H]2C[C@@H](OC(C)=O)CC[C@@]21C	50 µg/mL (≈ 97.2 µM)	49 µg/mL (≈ 95.2 µM)
C[C@]12CCC(=O)C[C@H]1CC[C@@H]1[C@@H]2CC[C@]2(C)[C@@H](c3ccc(=O)oc3)CC(=O)[C@@H]12	10 µg/mL (≈ 26.1 µM)	7 µg/mL (≈ 18.3 µM)
CCOC(=O)C/C=C(\C=O)C1[C@@H](O)C(=O)[C@H]2[C@@H]3CC[C@@H]4C[C@@H](OC(C)=O)CC[C@]4(C)[C@H]3CC[C@]12C (stereo partly drawn)	33 µg/mL (≈ 67.5 µM)	22 µg/mL (≈ 45 µM)
CC(=O)O[C@H]1CC[C@@]2(C)[C@H](CC[C@@H]3[C@@H]2CC[C@]2(C)[C@@H](c4ccc(=O)oc4)CC(=O)[C@@H]32)C1	1.8 µg/mL (≈ 4.22 µM)	0.55 µg/mL (≈ 1.29 µM)
C[C@]12CC[C@H](O)C[C@H]1CC[C@@H]1[C@@H]2CC[C@]2(C)[C@@H](c3ccc(=O)oc3)CC(=O)[C@@H]12	12 µg/mL (≈ 31.2 µM)	8.2 µg/mL (≈ 21.3 µM)
C[C@]12CC[C@@H](O)C[C@H]1CC[C@@H]1[C@@H]2CC[C@]2(C)[C@@H](c3ccc(=O)oc3)C[C@@H]3O[C@]312	6.4 µg/mL (≈ 16.6 µM)	4.7 µg/mL (≈ 12.2 µM)
C[C@]12CC[C@H](O)C[C@H]1CC[C@@H]1[C@@H]2CC[C@]2(C)[C@@H](c3ccc(=O)oc3)C[C@@H]3O[C@]312	26 µg/mL (≈ 67.6 µM)	20 µg/mL (≈ 52 µM)
C[C@]12CCC(=O)C=C1CCC1C2CC[C@]2(C)[C@@H](c3ccc(=O)oc3)CC[C@]12O (stereo partly drawn)	0.82 µg/mL (≈ 2.14 µM)	0.00019 µg/mL (≈ 0.000497 µM)
C[C@]12CCC(=O)C[C@H]1CCC1C2CC[C@]2(C)[C@@H](c3ccc(=O)oc3)C[C@@H]3O[C@@]132 (stereo partly drawn)	43 µg/mL (≈ 112 µM)	8.7 µg/mL (≈ 22.7 µM)
CC(=O)O[C@H]1CC[C@]2(C)C3CC[C@@]4(C)C(=C[C@H](OC(C)=O)[C@@H]4c4ccc(=O)oc4)C3CC[C@@H]2C1 (stereo partly drawn)	7.3 µg/mL (≈ 15.6 µM)	5 µg/mL (≈ 10.7 µM)
CC(=O)O[C@@H]1CC[C@]2(C)C3CC[C@]4(C)[C@@H](c5ccc(=O)oc5)C[C@@H]5O[C@@]54C3CC[C@@H]2C1 (stereo partly drawn)	43 µg/mL (≈ 101 µM)	4.7 µg/mL (≈ 11 µM)
C[C@]12CC[C@H](O)C[C@@]1(O)CCC1C2CC[C@]2(C)[C@@H](c3ccc(=O)oc3)C[C@@H]3O[C@@]132 (stereo partly drawn)	0.49 µg/mL (≈ 1.22 µM)	0.52 µg/mL (≈ 1.3 µM)
CC(=O)O[C@H]1CC[C@]2(C)C3CC[C@]4(C)[C@@H](c5ccc(=O)oc5)[C@@H](O)[C@@H]5O[C@@]54C3CC[C@@H]2C1 (stereo partly drawn)	1 µg/mL (≈ 2.26 µM)	0.88 µg/mL (≈ 1.99 µM)
CC(=O)O[C@H]1CC[C@]2(C)C3CC[C@]4(C)[C@@H](c5ccc(=O)oc5)C[C@@H]5O[C@@]54C3CC[C@@H]2C1 (stereo partly drawn)	7.3 µg/mL (≈ 17.1 µM)	5.9 µg/mL (≈ 13.8 µM)
CC(=O)O[C@H]1CC[C@@]2(C)[C@H](CC[C@@H]3[C@@H]2CC[C@]2(C)[C@@H](c4ccc(=O)oc4)C[C@H]4O[C@]342)C1	0.95 µg/mL (≈ 2.23 µM)	0.32 µg/mL (≈ 0.75 µM)
C[C@]12CCC(=O)C[C@H]1CC[C@@H]1[C@@H]2CC[C@]2(C)[C@@H](c3ccc(=O)oc3)C[C@H]3O[C@]132	9.7 µg/mL (≈ 25.4 µM)	5.8 µg/mL (≈ 15.2 µM)
C[C@]12CC[C@H]3[C@@H](CC[C@@H]4C[C@@H](O)CC[C@@]43CO)[C@]13O[C@@H]3C[C@@H]2c1ccc(=O)oc1	8.2 µg/mL (≈ 20.5 µM)	0.61 µg/mL (≈ 1.52 µM)
